Here are results for four compounds from ChEMBL document CHEMBL1134460, “Terminally alkylated polyamine analogues as chemotherapeutic agents” (J Med Chem, 2001).

Where only a bound is given, the exact number is not on record here.

Data set [1] relates to Trypanosoma brucei. Put plainly: In vitro growth Inhibitory activity against K269 Strain of Trypanosoma brucei. The format is functional, organism-based. The essentials:
(§1)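 In vitro growth inhibition was run against T. b. brucei LAB EATRO 110 and T. b. rhodesiense KETRI 243, KETRI 243 As-10-3 and KETRI 269. […] ">100" means no appreciable inhibition up to the highest concentration tested.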

Data set [2] relates to Trypanosoma brucei. Put plainly: In vitro growth Inhibitory activity against LAB 110 Strain of Trypanosoma brucei. The format is functional, organism-based. The method in brief:
as §1

Data set [3] concerns Trypanosoma brucei. Put plainly: In vitro growth Inhibitory activity against K243 As-10-3 Strain of Trypanosoma brucei. The format is functional, organism-based. The essentials:
as §1

Data set [4] has as its system Trypanosoma brucei. Put plainly: In vitro growth Inhibitory activity against K243 Strain of Trypanosoma brucei. It counts as functional, organism-based. The method in brief:
as §1

Data set [5] concerns ZR-75-1. Nature of the data set: Growth inhibition of ZR-75-1 breast cancer cell line. The format is functional, cell-based. The following applies: Homo sapiens.
Data set [6] concerns the target T1, Ornithine decarboxylase (Homo sapiens) (UniProt P11926).
T1 sequence (whole entry): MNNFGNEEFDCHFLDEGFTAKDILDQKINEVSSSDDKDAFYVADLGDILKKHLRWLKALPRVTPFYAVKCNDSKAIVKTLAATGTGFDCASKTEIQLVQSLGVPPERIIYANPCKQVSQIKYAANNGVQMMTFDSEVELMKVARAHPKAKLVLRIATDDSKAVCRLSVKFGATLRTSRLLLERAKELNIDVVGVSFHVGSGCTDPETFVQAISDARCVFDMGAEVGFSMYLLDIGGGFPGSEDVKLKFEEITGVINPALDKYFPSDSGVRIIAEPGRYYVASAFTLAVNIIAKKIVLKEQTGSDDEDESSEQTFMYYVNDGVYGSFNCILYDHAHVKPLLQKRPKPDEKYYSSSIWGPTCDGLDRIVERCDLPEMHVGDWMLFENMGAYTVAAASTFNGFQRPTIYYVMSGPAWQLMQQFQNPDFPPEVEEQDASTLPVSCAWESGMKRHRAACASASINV
Nature of the data set: Inhibition of ornithine decarboxylase (ODC). Also on record: concentration or dose not given beside the values. The following applies: concentration not given here.

In data set [7] the test system is MCF7. Nature of the data set: Growth inhibition of MCF-7 breast cancer cell line. It counts as functional, cell-based. As to conditions: Homo sapiens.
Data set [8] deals with NCI-H157. Nature of the data set: Effect of exposure of H157 non-SCLC (<10 uM) for 96-h, and accumulation of compound was determined. The format is functional, Homo sapiens.
Data set [9] in a line: Growth inhibition of […] breast cancer cell line. The format is functional, cell-based. As to conditions: Homo sapiens, MDA-MB-468.
Data set [10] concerns NCH82. Nature of the data set: In vitro activity against H82 small-cell lung tumor line (SCLC) cultures. As to conditions: Homo sapiens. It counts as functional, cell-based.
The test system of data set [11] is NCI-H157. Nature of the data set: Effect of exposure of H157 non-SCLC to compound (<10 uM) for 96-h, on natural polyamines and accumulation of the compound; Decrease. The format is functional, cell-based. As to conditions: Homo sapiens. The method in brief: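 H157 non-SCLC cells were treated with 10 μM analogue. Cellular putrescine, spermidine and spermine, plus the intracellular analogue, were quantified and compared with untreated control cells.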

For data set [12], the system named is NCI-H157. Put plainly: In vitro activity against H157 non-small-cell lung tumor line (non-SCLC) cultures. It counts as functional, cell-based. The following applies: Homo sapiens.
Data set [13] concerns Hs-578T. Nature of the data set: Growth inhibition of Hs 578.T breast cancer cell line. It counts as functional, cell-based. The following applies: Homo sapiens.
The target of data set [14] is T2, Diamine acetyltransferase 1 (Homo sapiens, UniProt P21673). Put plainly: Effect of 10 uM on spermine/spermidine-N-acetyltransferase (SSAT) induction in non-SCLC cells. The format is cell-based. The method in brief:
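NCI H157 non-small-cell lung tumor cells were exposed to 10 μM analogue. SSAT activity was assayed and expressed as pmol product/mg protein/min, then as fold increase over untreated control cells.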

In data set [15] the test system is T47D. Put plainly: Growth inhibition of T47D breast cancer cell line. It counts as functional, cell-based. As to conditions: Homo sapiens.
The subject of data set [16] is NCI-H157. Put plainly: Activity against H157 non-SCLC cells in culture. It counts as functional, cell-based. The following applies: Homo sapiens.
Data set [17] concerns the target T2, Diamine acetyltransferase 1. Put plainly: Inhibitory activity of compound against SSAT extracted from superinduced H157 cells. The format is cell-free. The essentials:
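SSAT came from crude extracts of superinduced H157 cells and was assayed at saturating spermidine.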

Data set [18] deals with MDA-MB-231. Put plainly: Growth inhibition of MDA-MB-231 breast cancer cell line. As to conditions: Homo sapiens. It counts as functional, cell-based.
Data set [19] relates to NCH82. Nature of the data set: Effect of 10 uM of compound on NCI H82 cell lines was assessed from the amount of spermine (values in parentheses are those in the absence of compound). The format is functional, Homo sapiens.
Data set [20] has as its system NCI-H157. Put plainly: Effect of 10 uM of compound on NCI H157 cell lines was assessed from the amount of SSAT (values in parentheses are those in the absence of compound). It counts as functional, Homo sapiens. The method in brief: (§2)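 Cells were exposed to 10 μM analogue, with untreated controls. SSAT was expressed as nmol product formed/mg protein in 24 h. The detection limit was 0.05 nmol/mg protein.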

The target of data set [21] is S-adenosylmethionine decarboxylase (Homo sapiens) (UniProt P17707). Nature of the data set: Inhibition of Inhibition of human form of S-adenosyl-methionine decarboxylase enzyme (AdoMet-DC). Also on record: concentration or dose not given beside the values. As to conditions: concentration not given here.
Data set [22] deals with NCH82. Put plainly: Effect of 10 uM of compound on NCI H82 cell lines was assessed from the amount of spermidine (values in parentheses are those in the absence of compound). It counts as functional, Homo sapiens.
Data set [23] has as its system NCH82. Put plainly: Effect of 10 uM of compound on NCI H82 cell lines was assessed from the amount of SSAT (values in parentheses are those in the absence of compound). It counts as functional, Homo sapiens. The method in brief: as §2
The test system of data set [24] is NCI-H157. Put plainly: CHENSpm level in NCI H157 non-SCLC tumor cells following 24-h treatment with 10 uM of compound( Values in parentheses are control values). It counts as functional, Homo sapiens. The essentials:
(§3)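 NCI H157 non-SCLC cells were exposed to 10 μM analogue alongside untreated controls. Cellular polyamines and analogue were quantified. SSAT activity was assayed in the cells and reported as pmol product/mg protein/min.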

Data set [25] has as its system NCI-H157. Put plainly: Putrescine level in NCI H157 non-SCLC tumor cells following 24-h treatment with 10 uM of compound( Values in parentheses are control values). The format is functional, Homo sapiens. The essentials: as §3
Data set [26] concerns NCI-H157. Nature of the data set: Spermine/Spermidine-N1-acetyltransferase activity in NCI H157 non-SCLC tumor cells following 24-h treatment with 10 uM of compound.( Values in parentheses are control values). It counts as functional, Homo sapiens. The essentials:
as §3

The test system of data set [27] is NCI-H157. Nature of the data set: BENSpm level in NCI H157 non-SCLC tumor cells following 24-h treatment with 10 uM of compound( Values in parentheses are control values). It counts as functional, Homo sapiens. The essentials: as §3
The nature of data set [28]: Half-life period as determined by N-deethylation and stepwise removal of aminopropyl equivalents. The format is ADME.
Data set [29] has as its system NCI-H157. Put plainly: Spermidine level in NCI H157 non-SCLC tumor cells following 24-h treatment with 10 uM of compound( Values in parentheses are control values). The format is functional, Homo sapiens. The essentials: as §3
In data set [30] the test system is NCI-H157. Put plainly: Spermine level in NCI H157 non-SCLC tumor cells following 24-h treatment with 10 uM of compound( Values in parentheses are control values). The format is functional, Homo sapiens. The method in brief:
as §3

T2 sequence (P21673 whole entry): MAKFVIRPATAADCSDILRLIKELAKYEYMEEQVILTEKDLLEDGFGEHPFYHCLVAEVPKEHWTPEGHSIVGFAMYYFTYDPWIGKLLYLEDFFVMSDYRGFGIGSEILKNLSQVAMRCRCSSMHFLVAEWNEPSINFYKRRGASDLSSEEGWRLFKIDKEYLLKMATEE

As for `COc1cccc(CNCCCNCCCCCCCNCCCNCc2cccc(OC)c2)c1`, the IC50 – broadly, the concentration needed to halve the response being measured – was 16.5 µM in [1], 22 µM in data set [2], 5.5 µM in data set [3] and 18.5 µM in data set [4].

`CCNCCCNCCCNCCCNCC1CC1`: the IC50 in data set [5] was determined as 1100 nM; in data set [7] it was 1100 nM; in [9] it was 600 nM; in [10] it was 5.2 µM; in data set [12], 700 nM; in [13], 200 nM. In addition, the IC50 in data set [15] worked out at 400 nM; in [16], 800 nM; in data set [17] it was 100 µM; in [18] it was 1300 nM. For the same compound, the inhibition (commonly the change of the read-out against control, counted positive when it falls) in data set [6] was more than 50%. For the same compound, in data set [8], the Amount was >20 nM (mg of protein)-1. Besides, in [11], the “Effect on polyamine pools” value is given as “Decrease”. Besides, the Induction in data set [14] was more than 500.

For the compound `CCNCCCNCCCCNCCCNCC` [BIS(ETHYL)SPERMINE], the Polyamine in data set [19] was 10.06 nM (mg of protein)-1; in data set [20], 6511 nM (mg of protein)-1; in data set [22], 3.07 nM (mg of protein)-1; in [23] it was 60 nM (mg of protein)-1. For the same compound, the inhibition in data set [6] and in [21] was more than 50% each time. In addition, the Amount in data set [8] was >20 nM (mg of protein)-1. Also, the “Effect on polyamine pools” value in [11] is recorded as “Decrease”. In [14], this compound returned an Induction of more than 500.

On to `CCNCCCNCCCNCCCNCC` [BIS(ETHYL)NORSPERMINE], for which the Polyamine level in data set [24] is 0; in data set [25], 0; in data set [27], 36.07; in data set [29], 0; in [30] it was 0.51. Moreover, the inhibition in data set [6] and in data set [21] was more than 50% in each case. Further, in [8], the Amount was >20 nM (mg of protein)-1. In addition, the “Effect on polyamine pools” value in data set [11] is on record as “Decrease”. Also, the Activity in data set [26] is reported as 148141 (pM of product) min-1 (mg of protein)-1. Moreover, the Induction in data set [14] is more than 500. Also, the half-life (in general, how long it takes for the measured level to halve) in data set [28] came out at 73 min.
